Active and inactive are the calls of the source. No cut-off for these calls is given here.
Target: T1, Melanocyte-stimulating hormone receptor (Homo sapiens, UniProt Q01726)
Experiment: Displacement of [125I]NDP-alphaMSH from human MC1 receptor expressed in HEK293 cells
Type: cell-based
In short: (§1)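 Whole-cell competition used transfected HEK293 cells seeded 48 h ahead at 100 000 cells/well. Binding buffer was MEM with 25 mM HEPES pH 7.4, 0.2% BSA, 1 mM 1,10-phenanthroline, leupeptin and bacitracin. Radioactivity was gamma-counted, and IC50 was obtained by nonlinear least-squares fit.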

SMILES | Activity | IC50 [nM]
CC(=O)N[C@H]1CSSC[C@@H](C(=O)N[C@@H](Cc2c[nH]c3ccccc23)C(N)=O)N(CCCCN=C(N)N)C(=O)[C@@H](Cc2ccccc2)NC(=O)[C@H](Cc2c[nH]cn2)NC1=O | inactive | 
CC(=O)N[C@H]1CCC(=O)NCCC[C@@H](C(=O)N[C@@H](Cc2c[nH]c3ccccc23)C(N)=O)N(CCCCN=C(N)N)C(=O)[C@@H](Cc2ccc3ccccc3c2)NC(=O)[C@H](Cc2c[nH]cn2)NC1=O |  | > 10000
CC(=O)N[C@H]1CCC(=O)NCC[C@@H](C(=O)N[C@@H](Cc2c[nH]c3ccccc23)C(N)=O)N(CCCCN=C(N)N)C(=O)[C@@H](Cc2ccccc2)NC(=O)[C@H](Cc2cnc[nH]2)NC1=O |  | > 1000

Target: T2, Melanocortin receptor 3 (Homo sapiens, UniProt P41968)
T2 sequence (P41968 whole entry): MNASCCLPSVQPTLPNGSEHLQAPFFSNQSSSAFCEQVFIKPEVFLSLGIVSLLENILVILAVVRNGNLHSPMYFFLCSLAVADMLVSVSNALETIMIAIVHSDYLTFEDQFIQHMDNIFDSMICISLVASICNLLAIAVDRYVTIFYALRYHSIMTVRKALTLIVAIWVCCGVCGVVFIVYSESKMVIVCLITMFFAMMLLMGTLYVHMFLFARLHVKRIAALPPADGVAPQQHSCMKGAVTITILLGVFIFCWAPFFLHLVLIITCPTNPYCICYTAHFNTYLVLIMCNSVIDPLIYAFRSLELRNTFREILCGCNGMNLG
Experiment: Displacement of [125I]NDP-alphaMSH from human MC3 receptor expressed in HEK293 cells
Type: cell-based
In short: as §1

SMILES | Activity | IC50 [nM]
CC(=O)N[C@H]1CSSC[C@@H](C(=O)N[C@@H](Cc2c[nH]c3ccccc23)C(N)=O)N(CCCCN=C(N)N)C(=O)[C@@H](Cc2ccccc2)NC(=O)[C@H](Cc2c[nH]cn2)NC1=O | inactive | 
CC(=O)N[C@H]1CCC(=O)NCCC[C@@H](C(=O)N[C@@H](Cc2c[nH]c3ccccc23)C(N)=O)N(CCCCN=C(N)N)C(=O)[C@@H](Cc2ccc3ccccc3c2)NC(=O)[C@H](Cc2c[nH]cn2)NC1=O |  | > 1000
CC(=O)N[C@H]1CCC(=O)NCC[C@@H](C(=O)N[C@@H](Cc2c[nH]c3ccccc23)C(N)=O)N(CCCCN=C(N)N)C(=O)[C@@H](Cc2ccccc2)NC(=O)[C@H](Cc2cnc[nH]2)NC1=O |  | > 1000

Target: T3, Melanocortin receptor 4 (Homo sapiens, UniProt P32245)
T3 sequence (P32245 whole entry): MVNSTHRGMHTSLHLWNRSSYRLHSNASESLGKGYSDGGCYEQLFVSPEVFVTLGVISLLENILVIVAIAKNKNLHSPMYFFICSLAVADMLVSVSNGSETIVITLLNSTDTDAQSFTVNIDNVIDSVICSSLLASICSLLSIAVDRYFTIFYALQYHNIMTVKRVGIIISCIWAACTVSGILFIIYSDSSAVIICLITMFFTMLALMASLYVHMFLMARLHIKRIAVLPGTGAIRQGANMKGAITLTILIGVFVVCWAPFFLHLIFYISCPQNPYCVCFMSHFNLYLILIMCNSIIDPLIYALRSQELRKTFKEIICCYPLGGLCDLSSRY
Experiment: Displacement of [125I]NDP-alphaMSH from human MC4 receptor expressed in HEK293 cells
Type: cell-based
In short: as §1

SMILES | Activity
CC(=O)N[C@H]1CCC(=O)NCCC[C@@H](C(=O)N[C@@H](Cc2c[nH]c3ccccc23)C(N)=O)N(CCCCN=C(N)N)C(=O)[C@@H](Cc2ccc3ccccc3c2)NC(=O)[C@H](Cc2c[nH]cn2)NC1=O | inactive

Target: T4, Melanocortin receptor 5 (Homo sapiens, UniProt P33032)
T4 sequence (P33032 whole entry): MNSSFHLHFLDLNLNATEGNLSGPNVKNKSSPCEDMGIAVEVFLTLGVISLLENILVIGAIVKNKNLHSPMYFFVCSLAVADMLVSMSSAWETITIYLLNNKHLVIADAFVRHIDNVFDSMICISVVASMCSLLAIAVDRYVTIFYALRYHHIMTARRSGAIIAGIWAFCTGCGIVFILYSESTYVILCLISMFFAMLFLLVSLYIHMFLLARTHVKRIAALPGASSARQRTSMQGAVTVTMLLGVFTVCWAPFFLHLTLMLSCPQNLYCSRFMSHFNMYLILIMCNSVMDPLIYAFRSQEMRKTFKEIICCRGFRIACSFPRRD
Experiment: Displacement of [125I]NDP-alphaMSH from human MC5 receptor expressed in HEK293 cells
Type: cell-based
In short: as §1

SMILES | Activity
CC(=O)N[C@H]1CSSC[C@@H](C(=O)N[C@@H](Cc2c[nH]c3ccccc23)C(N)=O)N(CCCCN=C(N)N)C(=O)[C@@H](Cc2ccccc2)NC(=O)[C@H](Cc2c[nH]cn2)NC1=O | inactive
CC(=O)N[C@H]1CCC(=O)NCCC[C@@H](C(=O)N[C@@H](Cc2c[nH]c3ccccc23)C(N)=O)N(CCCCN=C(N)N)C(=O)[C@@H](Cc2ccc3ccccc3c2)NC(=O)[C@H](Cc2c[nH]cn2)NC1=O | inactive

Target: T2, Melanocortin receptor 3
Experiment: Activity at hMC3R transfected in HEK293 cells assessed as intracellular cAMP accumulation
Type: functional, cell-based
In short: (§2)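 HEK293 cells stably carrying the human MC receptor were seeded 48 h ahead at 50 000 cells/well. They were preincubated 1 min at 37 °C in EBSS with IBMX, then exposed to peptide at 10⁻¹⁰ to 10⁻⁵ M for 3 min at 37 °C. Ice-cold Tris/EDTA stopped the reaction, and lysates were boiled 15 min. Total cAMP was measured by competitive binding kit, and EC50 was obtained by nonlinear least-squares fit.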

SMILES | Activity
CC(=O)N[C@H]1CSSC[C@@H](C(=O)N[C@@H](Cc2c[nH]c3ccccc23)C(N)=O)N(CCCCN=C(N)N)C(=O)[C@@H](Cc2ccccc2)NC(=O)[C@H](Cc2c[nH]cn2)NC1=O | inactive
CC(=O)N[C@H]1CCC(=O)NCCC[C@@H](C(=O)N[C@@H](Cc2c[nH]c3ccccc23)C(N)=O)N(CCCCN=C(N)N)C(=O)[C@@H](Cc2ccc3ccccc3c2)NC(=O)[C@H](Cc2c[nH]cn2)NC1=O | inactive

Target: T3, Melanocortin receptor 4
Experiment: Activity at hMC4R transfected in HEK293 cells assessed as intracellular cAMP accumulation
Type: functional, cell-based
In short: as §2

SMILES | Activity
CC(=O)N[C@H]1CSSC[C@@H](C(=O)N[C@@H](Cc2c[nH]c3ccccc23)C(N)=O)N(CCCCN=C(N)N)C(=O)[C@@H](Cc2ccccc2)NC(=O)[C@H](Cc2c[nH]cn2)NC1=O | inactive
CC(=O)N[C@H]1CCC(=O)NCCC[C@@H](C(=O)N[C@@H](Cc2c[nH]c3ccccc23)C(N)=O)N(CCCCN=C(N)N)C(=O)[C@@H](Cc2ccc3ccccc3c2)NC(=O)[C@H](Cc2c[nH]cn2)NC1=O | inactive

Target: T4, Melanocortin receptor 5
Experiment: Activity at hMC5R transfected in HEK293 cells assessed as intracellular cAMP accumulation
Type: functional, cell-based
In short: as §2

SMILES | Activity
CC(=O)N[C@H]1CSSC[C@@H](C(=O)N[C@@H](Cc2c[nH]c3ccccc23)C(N)=O)N(CCCCN=C(N)N)C(=O)[C@@H](Cc2ccccc2)NC(=O)[C@H](Cc2c[nH]cn2)NC1=O | inactive
CC(=O)N[C@H]1CCC(=O)NCCC[C@@H](C(=O)N[C@@H](Cc2c[nH]c3ccccc23)C(N)=O)N(CCCCN=C(N)N)C(=O)[C@@H](Cc2ccc3ccccc3c2)NC(=O)[C@H](Cc2c[nH]cn2)NC1=O | inactive

Target: T1, Melanocyte-stimulating hormone receptor
Experiment: Displacement of [125I]NDP-alphaMSH from human MC1 receptor expressed in HEK293 cells relative to MT2
Type: cell-based
In short: (§3)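 Binding efficiency was measured in the whole-cell [¹²⁵I]NDP-α-MSH competition assay on receptor-transfected HEK293 cells (30 min, 37 °C). It is expressed as the peptide's maximal percentage specific binding relative to MTII agonist binding, with peptides tested at 10⁻¹⁰ to 10⁻⁵ M.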
Target sequence in this assay (Q01726 whole entry, looked up): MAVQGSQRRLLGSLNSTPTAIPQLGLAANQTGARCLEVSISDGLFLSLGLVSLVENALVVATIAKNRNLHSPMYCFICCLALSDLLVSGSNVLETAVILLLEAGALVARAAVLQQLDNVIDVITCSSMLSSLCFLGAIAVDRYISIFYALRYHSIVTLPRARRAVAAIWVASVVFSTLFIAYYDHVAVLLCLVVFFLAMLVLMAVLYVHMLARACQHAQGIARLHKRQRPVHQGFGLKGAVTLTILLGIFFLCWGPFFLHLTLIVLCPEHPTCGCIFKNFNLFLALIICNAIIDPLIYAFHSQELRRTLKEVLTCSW

SMILES | Activity [%]
CC(=O)N[C@H]1CSSC[C@@H](C(=O)N[C@@H](Cc2c[nH]c3ccccc23)C(N)=O)N(CCCCN=C(N)N)C(=O)[C@@H](Cc2ccccc2)NC(=O)[C@H](Cc2c[nH]cn2)NC1=O | 0
CC(=O)N[C@H]1CCC(=O)NCCC[C@@H](C(=O)N[C@@H](Cc2c[nH]c3ccccc23)C(N)=O)N(CCCCN=C(N)N)C(=O)[C@@H](Cc2ccc3ccccc3c2)NC(=O)[C@H](Cc2c[nH]cn2)NC1=O | < 10

Target: T2, Melanocortin receptor 3
Experiment: Displacement of [125I]NDP-alphaMSH from human MC3 receptor expressed in HEK293 cells relative to MT2
Type: cell-based
In short: as §3

SMILES | Activity [%]
CC(=O)N[C@H]1CSSC[C@@H](C(=O)N[C@@H](Cc2c[nH]c3ccccc23)C(N)=O)N(CCCCN=C(N)N)C(=O)[C@@H](Cc2ccccc2)NC(=O)[C@H](Cc2c[nH]cn2)NC1=O | 0
CC(=O)N[C@H]1CCC(=O)NCCC[C@@H](C(=O)N[C@@H](Cc2c[nH]c3ccccc23)C(N)=O)N(CCCCN=C(N)N)C(=O)[C@@H](Cc2ccc3ccccc3c2)NC(=O)[C@H](Cc2c[nH]cn2)NC1=O | 50

Target: T3, Melanocortin receptor 4
Experiment: Displacement of [125I]NDP-alphaMSH from human MC4 receptor expressed in HEK293 cells relative to MT2
Type: cell-based
In short: as §3

SMILES | Activity [%]
CC(=O)N[C@H]1CSSC[C@@H](C(=O)N[C@@H](Cc2c[nH]c3ccccc23)C(N)=O)N(CCCCN=C(N)N)C(=O)[C@@H](Cc2ccccc2)NC(=O)[C@H](Cc2c[nH]cn2)NC1=O | 50
CC(=O)N[C@H]1CCC(=O)NCCC[C@@H](C(=O)N[C@@H](Cc2c[nH]c3ccccc23)C(N)=O)N(CCCCN=C(N)N)C(=O)[C@@H](Cc2ccc3ccccc3c2)NC(=O)[C@H](Cc2c[nH]cn2)NC1=O | 0

Target: T4, Melanocortin receptor 5
Experiment: Displacement of [125I]NDP-alphaMSH from human MC5 receptor expressed in HEK293 cells relative to MT2
Type: cell-based
In short: as §3

SMILES | Activity [%]
CC(=O)N[C@H]1CSSC[C@@H](C(=O)N[C@@H](Cc2c[nH]c3ccccc23)C(N)=O)N(CCCCN=C(N)N)C(=O)[C@@H](Cc2ccccc2)NC(=O)[C@H](Cc2c[nH]cn2)NC1=O | 0
CC(=O)N[C@H]1CCC(=O)NCCC[C@@H](C(=O)N[C@@H](Cc2c[nH]c3ccccc23)C(N)=O)N(CCCCN=C(N)N)C(=O)[C@@H](Cc2ccc3ccccc3c2)NC(=O)[C@H](Cc2c[nH]cn2)NC1=O | 0

Target: T1, Melanocyte-stimulating hormone receptor
Experiment: Activity at hMC1R transfected in HEK293 cells assessed as intracellular cAMP accumulation relative to MT2
Type: functional, cell-based
Parameters: concentration or dose not given beside the values
Target sequence in this assay (Q01726 whole entry, looked up): as above

SMILES | Activity [%]
CC(=O)N[C@H]1CSSC[C@@H](C(=O)N[C@@H](Cc2c[nH]c3ccccc23)C(N)=O)N(CCCCN=C(N)N)C(=O)[C@@H](Cc2ccccc2)NC(=O)[C@H](Cc2c[nH]cn2)NC1=O | 0
CC(=O)N[C@H]1CCC(=O)NCCC[C@@H](C(=O)N[C@@H](Cc2c[nH]c3ccccc23)C(N)=O)N(CCCCN=C(N)N)C(=O)[C@@H](Cc2ccc3ccccc3c2)NC(=O)[C@H](Cc2c[nH]cn2)NC1=O | 0

Target: T2, Melanocortin receptor 3
Experiment: Activity at hMC3R transfected in HEK293 cells assessed as intracellular cAMP accumulation relative to MT2
Type: functional, cell-based
Parameters: concentration or dose not given beside the values

SMILES | Activity [%]
CC(=O)N[C@H]1CSSC[C@@H](C(=O)N[C@@H](Cc2c[nH]c3ccccc23)C(N)=O)N(CCCCN=C(N)N)C(=O)[C@@H](Cc2ccccc2)NC(=O)[C@H](Cc2c[nH]cn2)NC1=O | 0
CC(=O)N[C@H]1CCC(=O)NCCC[C@@H](C(=O)N[C@@H](Cc2c[nH]c3ccccc23)C(N)=O)N(CCCCN=C(N)N)C(=O)[C@@H](Cc2ccc3ccccc3c2)NC(=O)[C@H](Cc2c[nH]cn2)NC1=O | 0

Target: T3, Melanocortin receptor 4
Experiment: Activity at hMC4R transfected in HEK293 cells assessed as intracellular cAMP accumulation relative to MT2
Type: functional, cell-based
Parameters: concentration or dose not given beside the values

SMILES | Activity [%]
CC(=O)N[C@H]1CSSC[C@@H](C(=O)N[C@@H](Cc2c[nH]c3ccccc23)C(N)=O)N(CCCCN=C(N)N)C(=O)[C@@H](Cc2ccccc2)NC(=O)[C@H](Cc2c[nH]cn2)NC1=O | 0
CC(=O)N[C@H]1CCC(=O)NCCC[C@@H](C(=O)N[C@@H](Cc2c[nH]c3ccccc23)C(N)=O)N(CCCCN=C(N)N)C(=O)[C@@H](Cc2ccc3ccccc3c2)NC(=O)[C@H](Cc2c[nH]cn2)NC1=O | 0

Target: T4, Melanocortin receptor 5
Experiment: Activity at hMC5R transfected in HEK293 cells assessed as intracellular cAMP accumulation relative to MT2
Type: functional, cell-based

SMILES | Activity [%]
CC(=O)N[C@H]1CSSC[C@@H](C(=O)N[C@@H](Cc2c[nH]c3ccccc23)C(N)=O)N(CCCCN=C(N)N)C(=O)[C@@H](Cc2ccccc2)NC(=O)[C@H](Cc2c[nH]cn2)NC1=O | 0
CC(=O)N[C@H]1CCC(=O)NCCC[C@@H](C(=O)N[C@@H](Cc2c[nH]c3ccccc23)C(N)=O)N(CCCCN=C(N)N)C(=O)[C@@H](Cc2ccc3ccccc3c2)NC(=O)[C@H](Cc2c[nH]cn2)NC1=O | 0
